ChEMBL document CHEMBL3351764, “Design, synthesis and biological activity of flavonoid derivatives as selective agonists for neuromedin U 2 receptor” (Bioorg Med Chem, 2014)

biological target: Neuromedin-U receptor 2 (Homo sapiens, UniProt Q9GZQ4); assay: Agonist activity at human NMU2R transfected in HEK293 cells after 7 hrs by luciferase reporter gene assay; assay type: cell-based; settings: read-out: EC50
How it was run: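 HEK-293 cells were stably co-transfected with a reporter gene construct and human NMU2R cDNA in pcDNA3.1(+), maintained under G418 selection at 37 °C in 5% CO2, then seeded and incubated overnight. Compounds were added at various concentrations for 7 h at 37 °C, followed by Bright-Glo luciferase read-out. Forskolin and NMU served as positive controls. EC50 was fitted by four-parameter logistic regression; means ± SEM of three independent experiments.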

Sequence of Neuromedin-U receptor 2 (Q9GZQ4 whole entry): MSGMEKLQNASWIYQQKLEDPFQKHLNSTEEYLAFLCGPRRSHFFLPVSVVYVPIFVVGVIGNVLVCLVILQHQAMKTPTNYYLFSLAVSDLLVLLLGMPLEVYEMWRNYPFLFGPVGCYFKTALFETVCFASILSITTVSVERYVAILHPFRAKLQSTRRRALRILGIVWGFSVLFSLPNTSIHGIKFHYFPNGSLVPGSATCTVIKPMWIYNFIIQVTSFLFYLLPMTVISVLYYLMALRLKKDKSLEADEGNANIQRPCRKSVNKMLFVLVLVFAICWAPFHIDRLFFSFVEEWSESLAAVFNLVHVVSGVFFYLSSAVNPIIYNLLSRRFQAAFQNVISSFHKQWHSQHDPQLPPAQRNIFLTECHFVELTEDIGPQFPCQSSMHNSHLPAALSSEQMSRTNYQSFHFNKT

Question: H-FRVDEEFQSPFASQSRGYFLFRPRN-NH2 was tested. Which EC50 did it give?
Answer: 6.1 µM

Question: Which EC50 does the source give for `C[C@@H]1O[C@@H](OC[C@H]2O[C@@H](Oc3c(-c4ccc(O)c(O)c4)oc4cc(O)cc(O)c4c3=O)[C@H](O)[C@@H](O)[C@@H]2O)[C@H](O)[C@H](O)[C@H]1O` [RUTIN] here?
Answer: 1200 µM

Question: With `CNCC(O)c1ccc(O)cc1` (stereo not drawn) [OXEDRINE] as the compound, how does the EC50 read?
Answer: 6.6 µM
